Experimental data: publication PMC9365243 (Chemical Science, 2022)

Test system: human monocyte-derived macrophages
Assay: Fluorophore uptake, fluorescence microscopy of macrophages
Format: cell-based
Conditions: 30 μM, 3 h, 37 °C, fluorescence microscopy (λex 492 nm, λem 518 nm)
Summary of the method: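 Human monocyte-derived macrophages were incubated for 3 h with 30 μM free fluorophore or fluorophore-labelled oligopeptide, with DMSO alone as negative control. Cells were then imaged by fluorescence microscopy in the green channel (λex = 492 nm, λem = 518 nm) and in light field to find where the fluorophore sat.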

## O=C(O)c1ccc2c(c1)C(=O)OC21c2ccc(O)cc2Oc2cc(O)ccc21 [5-FAM, 5-carboxy-fluorescein]
  uptake into cells (fluorophore localization): not able to penetrate the cell membrane
